The list is not random: actives were taken first. Their share in the collection is about 2.8%.
Bim-Mcl-1: inhibitors of Bim-Mcl-1 interaction, human | Bead-based flow cytometry, Bim peptide-Mcl-1 binding | inhibition, % at 10 µM | 190,000 compounds, 0.1% hits | AID 1009; in the data active means inhibition above about 40%;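 further: 0% = no compound tracer wells and 100% = peptide blocker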
Target sequence (Q07820 whole entry, looked up): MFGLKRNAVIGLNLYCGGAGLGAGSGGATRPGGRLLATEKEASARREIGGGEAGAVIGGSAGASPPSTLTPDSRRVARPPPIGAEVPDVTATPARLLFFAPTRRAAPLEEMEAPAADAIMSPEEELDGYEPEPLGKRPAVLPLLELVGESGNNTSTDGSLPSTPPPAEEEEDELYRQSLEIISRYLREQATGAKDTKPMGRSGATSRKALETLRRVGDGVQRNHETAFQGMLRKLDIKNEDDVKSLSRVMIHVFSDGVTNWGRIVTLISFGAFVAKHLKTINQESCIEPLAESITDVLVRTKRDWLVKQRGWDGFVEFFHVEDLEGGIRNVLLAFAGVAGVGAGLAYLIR
Arbovirus anti: antivirals against arbovirus infection | arbovirus infection cell-based antiviral screen | inhibition, % at 10 µM | 200,000 compounds, 0.37% hits | AID 1251; in the data active means inhibition above about 30%
Mcl1-Bid inh: disrupts binding of human Mcl-1 to Bid peptide | inhibition, % at 21.7 µM | 220,000 compounds, 0.97% hits | TR-FRET Mcl-1/Bid-Dy647 peptide binding, 1536-well;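 active means compounds that cut the binding signal by more than half at the single screening dose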;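 further: His-tagged Mcl-1 with europium anti-His antibody binding Bid BH3 peptide; 0% = Mcl-1 plus peptide wells and 100% = peptide-only wells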
Calb biofilm kill: mixture kills Candida albicans biofilm cells. C. albicans biofilm persisters + clotrimazole, fluorescence viability; primary screen in compound mixtures of four per well. inhibition, % at 7.6 µM. 120,000 compounds, 0.02% hits. AID 1242;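 active means inhibition above 30.3% in the primary screen of four-compound pools, then above 30% when the compound was retested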;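 further: compounds exposed to preformed 24 h biofilms for 48 h; 0% = untreated biofilm control and 100% = clotrimazole plus chlorhexidine kill blank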
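Test system: C. albicans biofilms. Buffer or medium: RPMI/MOPS medium, pH 7.0. Timing: 48 h compound exposure at 37 °C. Technique: Alamar Blue fluorescence. Evaluation: percent inhibition of biofilm viability.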
m-calpain inh: blocks pig calpain II enzyme activity | purified calpain II, fluorogenic peptide substrate, 30 min | inhibition, % at 16 µM | 220,000 compounds, 0.37% hits | AID 1236;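 active means inhibition above about 50%, limit read from the data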
Mcl1 Noxa PPI: disrupts binding of human Mcl-1 to Noxa peptide; TR-FRET Mcl-1/Noxa peptide binding, 2 h; inhibition, % at 21.7 µM; 220,000 compounds, 1.5% hits;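 active means compounds that cut the protein-peptide binding signal by more than 50% relative to plate controls in a single-dose test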;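 further: His-tagged Mcl-1 with rhodamine Noxa BH3 peptide and terbium anti-His antibody; 0% = Mcl-1 plus Noxa peptide wells and 100% = peptide-only wells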
The depositor's hits bear a star; x = not tested or not shown; ! = not confirmed by another sample.

SMILES	Bim-Mcl-1	Arbovirus anti	Mcl1-Bid inh	Calb biofilm kill	m-calpain inh	Mcl1 Noxa PPI
Fc1ccc(-c2cc3nc(-c4ccccc4)cc(N4CCN(CCN5CCOCC5)CC4)n3n2)cc1	-2.0	-22.1	-1.8	x	-481.5	12.4
O=C(COc1cccnc1[N+](=O)[O-])c1ccc(Cl)s1	x	x	80.5*	6.9	3.8	81.8*
CCc1ccccc1Nc1nc2ccccc2n1C(C)C	-4.0	-0.8	8.6	5.5	28.3	14.2
CCOC(=O)c1cnc(SCc2nc(N)nc(Nc3ccc(F)cc3)n2)nc1N	-2.0	5.1	-11.0	x	-23.6	2.9
O=C(CSc1n[nH]c(-c2ccccc2F)n1)NCC(=O)Nc1ccc(F)c(F)c1F	-1.0	6.8	-31.9	14.1	-20.0	14.2
CCN(CC)c1nc2c3c(nc4c(c3c1C#N)CC(=O)N4c1ccc(Cl)cc1)NC(C)=N2	2.0	0.1	27.1	5.4	-189.2	82.5*
CCOC(=O)/C(=C\c1ccc(OC(F)F)cc1)C1=Nn2c(nnc2-c2ccc(Cl)cc2)SC1	-7.0	-34.7	-0.5	10.4	-45.4	25.8
O=C(Cn1c2ccccc2c(=O)c2ccccc21)N/N=C/c1cc([N+](=O)[O-])ccc1N1CCCCC1	-8.0	-6.3	67.0*	18.6	-105.2	43.4
O=C(N/N=C/c1ccc(-c2ccc(Cl)c(C(=O)O)c2)o1)c1cc2c(ccc3ccccc32)o1	x	x	95.6*	6.8	-42.3	109.7*
CCc1ccc(NC(=O)Cn2cnc3c(=O)n(C)c(=O)n(C)c32)cc1	-2.0	4.0	-14.4	14.6	24.0	31.8
COc1cc(C2Nc3cccc4cccc(c34)N2)cc(OC)c1O	12.0	-0.4	9.5	x	-47.0	99.7*
Cc1cccc(-n2[nH]c3c4c(ccc3c2=O)C(=O)c2ccccc2C4=O)c1	-5.0	-16.7	-9.1	2.5	16.5	55.1*
CCN(CC)c1ccc(NC(=O)Nc2ccc(C(C)=O)cc2)cc1	-5.0	-5.8	5.1	x	-0.5	97.1*
Cc1ccc(-c2cc(C(F)(F)F)c(C#N)c(=O)[nH]2)cc1	-4.0	54.5*	-6.1	4.8	-436.0	10.4
O=C1NC(=S)S/C1=C1\Sc2ccccc2N1CCCS(=O)(=O)O	-5.0	0.1	5.3	x	0.8	74.5*
Cc1cc(N2CCN(c3ccccn3)CC2)n2cc(-c3ccccc3)nc2n1	0.0	2.5	-12.8	x	-102.0	5.2
COc1ccccc1/C=C1\NC(=S)N(CC2CCCO2)C1=O (stereo not drawn)	1.0	-1.6	-29.0	x	5.8	13.1
Cc1ccccc1C(=O)O/N=C(\N)c1ccncc1	-6.0	2.5	-14.6	13.9	-12.2	-8.0
CC(=O)N1C=Cc2c(c(C)c3c([nH]c4ccccc43)c2C)C1	x	x	-50.0	21.9	12.1	-2.9
COCCCNc1nc(-c2ccncc2)nc2ccccc12	-1.0	32.6*	-26.2	x	-21.3	-2.2
CCN1CCN(c2nc(Nc3ccc(NC(C)=O)cc3)nc(Nc3ccc(NC(C)=O)cc3)n2)CC1	x	x	-18.4	15.5	7.8	35.5
COC(=O)/C=C1\OC(c2ccccc2)=CC1=O	-15.0	-4.9	0.8	14.7	-0.2	66.0*
Cc1ccccc1OCCSc1nc2ncnc(N)c2[nH]1	-2.0	-34.5	-5.6	2.3	8.0	-16.6
COc1ccc(C2CC(c3ccccc3)Nc3nc(N)nn32)cc1 (stereo not drawn)	0.0	-3.7	70.9*	x	15.9	-1.4
c1ccc2c(c1)ncn2CCCOc1ccc2c(c1)CCC2	-5.0	3.9	13.9	x	7.3	16.6
COc1ccc(S(=O)(=O)N2CCC(C(=O)NCc3cccc(OC)c3)CC2)cc1	1.0	4.8	-1.8	x	34.3	-2.9
COc1ccc(NS(=O)(=O)c2cc([N+](=O)[O-])ccc2N/N=C\c2c(C)[nH]c3ccccc23)cc1	-4.0	6.5	1.9	x	32.7	7.5
COc1ccc(S(=O)(=O)NCC2CCCN(Cc3ccccc3C)C2)cc1 (stereo not drawn)	0.0	-11.2	-25.5	13.5	9.6	-4.5
CCOc1ccccc1NC(=S)N1CCN(c2nc(-c3cccc(OC)c3)cs2)CC1	0.0	-3.4	-82.5	4.4	16.8	-11.1
COc1cc(-c2[nH]nc3c2C(c2ccco2)C(C#N)=C(N)O3)cc(OC)c1OC (stereo not drawn)	0.0	-0.4	-89.9	-12.7	6.3	26.8

Compound activity as filed in PubChem BioAssay.
